According to ChEMBL document CHEMBL4152196, “Design, synthesis and biological evaluation of novel trimethylangelicin analogues targeting nuclear factor kB (NF-kB)” (Eur J Med Chem, 2018):
Activity calls are given as the source filed them. The rule behind the calls is not given here.

Columns and labels:
Salmonella typhimurium [1] = experiment: Genotoxicity in Salmonella typhimurium TA100 assessed as revertant colonies at 10 uL/plate in absence of Sprague-Dawley rat S9 metabolic activation after 72 hrs by Ames test (reference value: 1); assay type: toxicity, organism-based; conditions: salmonella enterica subsp. enterica serovar typhimurium
Salmonella typhimurium [2] = experiment: Genotoxicity in Salmonella typhimurium TA98 assessed as revertant colonies at 5 uL/plate in presence of Sprague-Dawley rat S9 metabolic activation after 72 hrs by Ames test (reference value: 1); assay type: toxicity, organism-based; conditions: salmonella enterica subsp. enterica serovar typhimurium
Salmonella typhimurium [3] = experiment: Genotoxicity in Salmonella typhimurium TA98 assessed as revertant colonies at 10 uL/plate in absence of Sprague-Dawley rat S9 metabolic activation after 72 hrs by Ames test (reference value: 1); assay type: toxicity, organism-based; conditions: salmonella enterica subsp. enterica serovar typhimurium
Salmonella typhimurium [4] = experiment: Genotoxicity in Salmonella typhimurium TA100 assessed as revertant colonies at 5 uL/plate in absence of Sprague-Dawley rat S9 metabolic activation after 72 hrs by Ames test (reference value: 1); assay type: toxicity, organism-based; conditions: salmonella enterica subsp. enterica serovar typhimurium
Salmonella typhimurium [5] = experiment: Genotoxicity in Salmonella typhimurium TA100 assessed as revertant colonies at 10 uL/plate in presence of Sprague-Dawley rat S9 metabolic activation after 72 hrs by Ames test (reference value: 1); assay type: toxicity, organism-based; conditions: salmonella enterica subsp. enterica serovar typhimurium
Salmonella typhimurium [6] = experiment: Genotoxicity in Salmonella typhimurium TA98 assessed as revertant colonies at 1 uL/plate in presence of Sprague-Dawley rat S9 metabolic activation after 72 hrs by Ames test (reference value: 1); assay type: toxicity, organism-based; conditions: salmonella enterica subsp. enterica serovar typhimurium
Salmon testes DNA [7] = experiment: Induction of damage in salmon testes DNA at 100 uM in absence of 2.5 to 7.5 J/cm2 UVA irradiation by ethidium bromide dye-based agarose gel electrophoresis analysis; assay type: nucleic-acid assay; conditions: salmonidae
Salmonella typhimurium [8] = experiment: Genotoxicity in Salmonella typhimurium TA98 assessed as revertant colonies at 100 uL/plate in presence of Sprague-Dawley rat S9 metabolic activation after 72 hrs by Ames test (reference value: 1); assay type: toxicity, organism-based; conditions: salmonella enterica subsp. enterica serovar typhimurium
Salmonella typhimurium [9] = experiment: Genotoxicity in Salmonella typhimurium TA100 assessed as revertant colonies at 100 uL/plate in absence of Sprague-Dawley rat S9 metabolic activation after 72 hrs by Ames test (reference value: 1); assay type: toxicity, organism-based; conditions: salmonella enterica subsp. enterica serovar typhimurium
Salmonella typhimurium [10] = experiment: Genotoxicity in Salmonella typhimurium TA100 assessed as revertant colonies at 100 uL/plate in presence of Sprague-Dawley rat S9 metabolic activation after 72 hrs by Ames test (reference value: 1); assay type: toxicity, organism-based; conditions: salmonella enterica subsp. enterica serovar typhimurium
Salmonella typhimurium [11] = experiment: Genotoxicity in Salmonella typhimurium TA98 assessed as revertant colonies at 5 uL/plate in absence of Sprague-Dawley rat S9 metabolic activation after 72 hrs by Ames test (reference value: 1); assay type: toxicity, organism-based; conditions: salmonella enterica subsp. enterica serovar typhimurium
Salmon testes DNA [12] = experiment: Induction of damage in salmon testes DNA at 100 uM in presence of 2.5 to 7.5 J/cm2 UVA irradiation by ethidium bromide dye-based agarose gel electrophoresis analysis; assay type: nucleic-acid assay; conditions: salmonidae
Salmonella typhimurium [13] = experiment: Genotoxicity in Salmonella typhimurium TA98 assessed as revertant colonies at 50 uL/plate in absence of Sprague-Dawley rat S9 metabolic activation after 72 hrs by Ames test (reference value: 1); assay type: toxicity, organism-based; conditions: salmonella enterica subsp. enterica serovar typhimurium
Salmonella typhimurium [14] = experiment: Genotoxicity in Salmonella typhimurium TA100 assessed as revertant colonies at 1 uL/plate in presence of Sprague-Dawley rat S9 metabolic activation after 72 hrs by Ames test (reference value: 1); assay type: toxicity, organism-based; conditions: salmonella enterica subsp. enterica serovar typhimurium
Salmonella typhimurium [15] = experiment: Genotoxicity in Salmonella typhimurium TA98 assessed as revertant colonies at 50 uL/plate in presence of Sprague-Dawley rat S9 metabolic activation after 72 hrs by Ames test (reference value: 1); assay type: toxicity, organism-based; conditions: salmonella enterica subsp. enterica serovar typhimurium
Salmonella typhimurium [16] = experiment: Genotoxicity in Salmonella typhimurium TA100 assessed as revertant colonies at 50 uL/plate in absence of Sprague-Dawley rat S9 metabolic activation after 72 hrs by Ames test (reference value: 1); assay type: toxicity, organism-based; conditions: salmonella enterica subsp. enterica serovar typhimurium
Salmonella typhimurium [17] = experiment: Genotoxicity in Salmonella typhimurium TA98 assessed as revertant colonies at 10 uL/plate in presence of Sprague-Dawley rat S9 metabolic activation after 72 hrs by Ames test (reference value: 1); assay type: toxicity, organism-based; conditions: salmonella enterica subsp. enterica serovar typhimurium
Salmonella typhimurium [18] = experiment: Genotoxicity in Salmonella typhimurium TA100 assessed as revertant colonies at 5 uL/plate in presence of Sprague-Dawley rat S9 metabolic activation after 72 hrs by Ames test (reference value: 1); assay type: toxicity, organism-based; conditions: salmonella enterica subsp. enterica serovar typhimurium
Salmonella typhimurium [19] = experiment: Genotoxicity in Salmonella typhimurium TA98 assessed as revertant colonies at 1 uL/plate in absence of Sprague-Dawley rat S9 metabolic activation after 72 hrs by Ames test (reference value: 1); assay type: toxicity, organism-based; conditions: salmonella enterica subsp. enterica serovar typhimurium
Salmonella typhimurium [20] = experiment: Genotoxicity in Salmonella typhimurium TA100 assessed as revertant colonies at 50 uL/plate in presence of Sprague-Dawley rat S9 metabolic activation after 72 hrs by Ames test (reference value: 1); assay type: toxicity, organism-based; conditions: salmonella enterica subsp. enterica serovar typhimurium
Homo sapiens [21] = species: Homo sapiens; experiment: Inhibition of NF-kappaB (unknown origin) assessed as decrease in NF-kappaB/DNA interaction at 12.5 to 100 uM using 32P-labeled target NF-kappaB double-stranded oligonucleotide after 30 mins by EMSA
Summary of the method: (§1)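 Purified NF-κB p50 (0.1 µl/20 µl, 50 gsu) was combined with 0.25 ng of ³²P-labeled double-stranded NF-κB consensus oligonucleotide. Bound 30 min at room temperature, then run on 6% polyacrylamide in 0.25× TBE at 200 V. IC₅₀ is 50% inhibition of the complex.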

Salmonella typhimurium [22] = experiment: Genotoxicity in Salmonella typhimurium TA98 assessed as revertant colonies at 100 uL/plate in absence of Sprague-Dawley rat S9 metabolic activation after 72 hrs by Ames test (reference value: 1); assay type: toxicity, organism-based; conditions: salmonella enterica subsp. enterica serovar typhimurium
Salmonella typhimurium [23] = experiment: Genotoxicity in Salmonella typhimurium TA100 assessed as revertant colonies at 1 uL/plate in absence of Sprague-Dawley rat S9 metabolic activation after 72 hrs by Ames test (reference value: 1); assay type: toxicity, organism-based; conditions: salmonella enterica subsp. enterica serovar typhimurium
IB3-1 = experiment: Antiproliferative activity against human IB3-1 cells after 2 days by cell counting analysis; assay type: cell-based; conditions: IB3-1, 48 h
Summary of the method: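 IB3-1 cells from a CF patient (ΔF508/W1282X), immortalized with adeno12/SV40, grown in LHC-8 with 5% FBS and no gentamycin at 37°C/5% CO₂. Treated at 12.5, 25, 50, 100, 200 and 800 µM. Cells counted by Coulter counter after 2 days, with untreated cells in log phase. IC₅₀ is the concentration giving 50% inhibition of cell growth.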

[24] = Inhibition of NF-kappaB (unknown origin) assessed as decrease in NF-kappaB/DNA interaction using 32P-labeled target NF-kappaB double-stranded oligonucleotide after 30 mins by EMSA; parameters: species or system Homo sapiens; summary of the method: as §1
Homo sapiens [25] = species: Homo sapiens; experiment: Inhibition of NF-kappaB (unknown origin) assessed as decrease in NF-kappaB/DNA interaction at 12.5 uM using 32P-labeled target NF-kappaB double-stranded oligonucleotide after 30 mins by EMSA

Cc1cc(=O)oc2c1cc(C)c1occ(C)c12
T/C (Salmonella typhimurium [1]): 1.06 | T/C (Salmonella typhimurium [2]): 1.9 | T/C (Salmonella typhimurium [3]): 1.16 | T/C (Salmonella typhimurium [4]): 1.03 | T/C (Salmonella typhimurium [5]): 1.04 | T/C (Salmonella typhimurium [6]): 0.75 | Activity (Salmon testes DNA [7]): Active | T/C (Salmonella typhimurium [8]): 6.86 | T/C (Salmonella typhimurium [9]): 1.03 | T/C (Salmonella typhimurium [10]): 2.52 | T/C (Salmonella typhimurium [11]): 0.63 | Activity (Salmon testes DNA [12]): Active | T/C (Salmonella typhimurium [13]): 0.97 | T/C (Salmonella typhimurium [14]): 1.1 | T/C (Salmonella typhimurium [15]): 8.25 | T/C (Salmonella typhimurium [16]): 1.09 | T/C (Salmonella typhimurium [17]): 4.5 | T/C (Salmonella typhimurium [18]): 1 | T/C (Salmonella typhimurium [19]): 1.03 | T/C (Salmonella typhimurium [20]): 1.16 | inhibition (Homo sapiens [21]): Active | T/C (Salmonella typhimurium [22]): 1.22 | T/C (Salmonella typhimurium [23]): 0.99

CCc1cc2c(C)cc(=O)oc2c2c(C)coc12
IC50 (IB3-1): > 200 µM | inhibition (Homo sapiens [21]): Active | IC50 [24]: 24 µM

CCCc1cc(=O)oc2c1cc(C)c1occ(C)c12
IC50 (IB3-1): 200 µM | inhibition (Homo sapiens [21]): Active | IC50 [24]: 21.9 µM

CCc1cc(=O)oc2c1cc(C)c1occ(C)c12
inhibition (Homo sapiens [25]): Active | IC50 (IB3-1): 50 µM | inhibition (Homo sapiens [21]): Active | IC50 [24]: 8 µM

CCCc1cc(=O)oc2c1cc(CC)c1occ(C)c12
IC50 (IB3-1): 162 µM | inhibition (Homo sapiens [21]): Active | IC50 [24]: 19.8 µM

CCc1cc(=O)oc2c1cc(CC)c1occ(C)c12
IC50 (IB3-1): > 200 µM | inhibition (Homo sapiens [21]): Active | IC50 [24]: 17.8 µM

Cc1cc2c(C(C)C)cc(=O)oc2c2c(C)coc12
IC50 (IB3-1): > 200 µM | inhibition (Homo sapiens [21]): Active | IC50 [24]: 18.9 µM
